Source: ChEMBL document CHEMBL4052591, “Evaluation of Jatrophane Esters from Euphorbia spp. as Modulators of Candida albicans Multidrug Transporters” (2017)
Values after ≈ are worked out from the molar mass of the structure shown.

Key:
Candida albicans [1] = assay: Inhibition of Candida albicans CDR1 expressed in Saccharomyces cerevisiae AD assessed as potentiation of fluconazole-induced antifungal activity against Saccharomyces cerevisiae AD by checkerboard method
Method in brief: (§1)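 CLSI checkerboard in YEPD: 10^4 cells per well, grown 48 h at 30 °C, OD read. Fluconazole 0.15−800 μM was crossed with inhibitor 0.15−800 μM. Run on control AD1-8u− and on strains overexpressing CaCdr1p or CaMdr1p. FIC of each agent = MIC in combination / MIC alone; FICI = sum of both FICs.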

Saccharomyces cerevisiae [2] = assay: Resistance index, ratio of MIC80 for Saccharomyces cerevisiae AD over-expressing Candida albicans MDR1 to MIC80 for Saccharomyces cerevisiae AD1-8u(-); assay type: functional
Method in brief: (§2)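 MIC80 of the transporter-overexpressing strain and the AD1-8u− control strain each measured after 48 h growth at 30 °C over 0.15−80 μM inhibitor, read by OD600. MIC80 is the concentration cutting growth by 80% versus the no-inhibitor control. Resistance index = overexpressing-strain MIC80 divided by control-strain MIC80.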

Candida albicans [3] = assay: Inhibition of Candida albicans CDR1 expressed in Saccharomyces cerevisiae AD assessed as ratio of MIC80 of fluconazole in combinantion with compound to MIC80 of fluconazole alone for Saccharomyces cerevisiae AD by checkerboard method; method in brief: as §1
Candida albicans [4] = assay: Inhibition of Candida albicans CDR1 expressed in Saccharomyces cerevisiae AD assessed as ratio of MIC80 of compound in combinantion with fluconazole to MIC80 of compound alone for Saccharomyces cerevisiae AD by checkerboard method; method in brief: as §1
Saccharomyces cerevisiae [5] = assay: Antifungal activity against Saccharomyces cerevisiae AD1-8u(-) after 48 hrs; assay type: functional
Method in brief: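 Growth inhibition of transporter-deleted control S. cerevisiae AD1-8u− over […]; 10^4 cells grown in YEPD for 48 h at 30 °C. OD600 was read and growth without inhibitor was set as 100%. MIC80 is the concentration cutting growth by 80%. Means ± SD from three independent experiments.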

Saccharomyces cerevisiae [6] = assay: Antifungal activity against Saccharomyces cerevisiae AD over-expressing Candida albicans MDR1 transporter after 48 hrs; assay type: functional
Method in brief: (§3)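 S. cerevisiae AD1-8u− derivative overexpressing the transporter, grown in YEPD at 30 °C. Cells (10^4) incubated 48 h at 30 °C with a range of inhibitor concentrations […]; growth read as OD600. Growth without inhibitor taken as 100%; MIC80 is the concentration decreasing growth by 80%. Means ± SD of three independent experiments.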

Saccharomyces cerevisiae [7] = assay: Potentiation of fluconazole-induced antifungal activity against Saccharomyces cerevisiae AD1-8u(-) assessed as ratio of MIC80 of compound in combinantion with fluconazole to MIC80 of compound alone by checkerboard method; assay type: functional; method in brief: as §1
Candida albicans [8] = assay: Inhibition of Candida albicans CDR1 transporter expressed in Saccharomyces cerevisiae AD cells assessed as nile red accumulation at 70 uM after 30 mins by flow cytometric analysis relative to control; assay type: cell-based; set-up: Activity: scale not given: the % may be the effect or the level left
Method in brief: (§4)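 S. cerevisiae AD strains overexpressing CaCdr1p (AD-CDR1) or CaMdr1p (AD-MDR1) were grown at 30 °C from OD600 0.1 to 0.25. They were resuspended as a 5% suspension in YEPD:water 1:2. Nile Red (7 μM final) was given ± inhibitor (70 μM) for 30 min at 30 °C. Accumulation was read by flow cytometry on 10 000 cells. Means ± SD, three independent experiments.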

Saccharomyces cerevisiae [9] = assay: Antifungal activity against Saccharomyces cerevisiae AD over-expressing Candida albicans CDR1 transporter after 48 hrs; assay type: functional; method in brief: as §3
Candida albicans [10] = assay: Inhibition of Candida albicans MDR1 expressed in Saccharomyces cerevisiae AD assessed as ratio of MIC80 of fluconazole in combinantion with compound to MIC80 of fluconazole alone for Saccharomyces cerevisiae AD by checkerboard method; method in brief: as §1
Saccharomyces cerevisiae [11] = assay: Potentiation of fluconazole-induced antifungal activity against Saccharomyces cerevisiae AD1-8u(-) by checkerboard method; assay type: functional; method in brief: as §1
Saccharomyces cerevisiae [12] = assay: Potentiation of fluconazole-induced antifungal activity against Saccharomyces cerevisiae AD1-8u(-) assessed as as ratio of MIC80 of fluconazole in combinantion with compound to MIC80 of fluconazole alone by checkerboard method; assay type: functional; method in brief: as §1
Candida albicans [13] = assay: Inhibition of Candida albicans MDR1 expressed in Saccharomyces cerevisiae AD assessed as potentiation of fluconazole-induced antifungal activity against Saccharomyces cerevisiae AD by checkerboard method; method in brief: as §1
Candida albicans [14] = assay: Inhibition of Candida albicans MDR1 expressed in Saccharomyces cerevisiae AD assessed as ratio of MIC80 of compound in combinantion with fluconazole to MIC80 of compound alone for Saccharomyces cerevisiae AD by checkerboard method; method in brief: as §1
Saccharomyces cerevisiae [15] = assay: Resistance index, ratio of MIC80 for Saccharomyces cerevisiae AD over-expressing Candida albicans CDR1 to MIC80 for Saccharomyces cerevisiae AD1-8u(-); assay type: functional; method in brief: as §2
Candida albicans [16] = assay: Inhibition of Candida albicans MDR1 transporter expressed in Saccharomyces cerevisiae AD cells assessed as nile red dye accumulation at 70 uM after 30 mins by flow cytometric analysis relative to control; assay type: cell-based; set-up: Activity: scale not given: the % may be the effect or the level left; method in brief: as §4

SMILES | fractional inhibitory concentration index (FICI) (Candida albicans [1]) | Ratio (Saccharomyces cerevisiae [2]) | Ratio (Candida albicans [3]) | Ratio (Candida albicans [4]) | MIC80 (Saccharomyces cerevisiae [5]) | MIC80 (Saccharomyces cerevisiae [6]) | Ratio (Saccharomyces cerevisiae [7]) | Activity (Candida albicans [8]) | MIC80 (Saccharomyces cerevisiae [9]) | Ratio (Candida albicans [10]) | fractional inhibitory concentration index (FICI) (Saccharomyces cerevisiae [11]) | Ratio (Saccharomyces cerevisiae [12]) | fractional inhibitory concentration index (FICI) (Candida albicans [13]) | Ratio (Candida albicans [14]) | Ratio (Saccharomyces cerevisiae [15]) | Activity (Candida albicans [16])
C=C1[C@@H](OC(C)=O)[C@H]2[C@@H](OC(=O)COC(=O)c3ccccc3)[C@](C)(OC(C)=O)C[C@]2(O)C(=O)[C@@H](C)/C=C/C(C)(C)[C@H](OC(C)=O)[C@H](OC(C)=O)[C@H]1OC(=O)C(C)C | 1.2 | 1.2 | 0.2 | 1 | 324 µM (≈ 259 µg/mL) | 411 µM (≈ 329 µg/mL) | 1 | 92% | 416 µM (≈ 333 µg/mL) | 1 | 2 | 1 | 2 | 1 | 1.2 | –
CC(=O)O[C@H]1[C@@H](OC(C)=O)C(C)(C)/C=C/[C@@](C)(O)C(=O)[C@@]2(O)C[C@@](C)(OC(C)=O)[C@H](OC(C)=O)[C@@H]2[C@H]2OC(=O)CC[C@@]2(OC(C)=O)[C@@H]1OC(=O)C(C)C | 2 | 1.01 | 1 | 1 | 682 µM (≈ 515 µg/mL) | 691 µM (≈ 522 µg/mL) | 1 | 85% | 711 µM (≈ 537 µg/mL) | 0.5 | 2 | 1 | 1 | 0.5 | 1.04 | 79%
C=C1[C@@H](OC(=O)C(C)CC)[C@H]2[C@@H](O)[C@](C)(OC(C)=O)C[C@]2(O)C(=O)[C@@H](C)/C=C/C(C)(C)[C@H](OC(C)=O)[C@H](OC(C)=O)[C@H]1OC(=O)c1ccccc1 (some centres not stated) | 1.5 | 0.87 | 1 | 0.5 | 719 µM (≈ 514 µg/mL) | 629 µM (≈ 450 µg/mL) | 1 | 64% | 681 µM (≈ 487 µg/mL) | 1 | 2 | 1 | 2 | 1 | 0.9 | 65%
C=C1[C@@H](OC(C)=O)[C@H]2[C@@H](OC(=O)c3ccccc3)[C@@H](C)C[C@]2(O)[C@H](O)[C@H](C)/C=C/C(C)(C)C(=O)[C@H](OC(=O)C(C)C)[C@H]1OC(C)=O | 2 | 0.85 | 1 | 1 | 792 µM (≈ 509 µg/mL) | 679 µM (≈ 436 µg/mL) | 1 | – | 710 µM (≈ 456 µg/mL) | 1 | 2 | 1 | 2 | 1 | 0.9 | 74%
